# Sampled rows, rich in hits. Any-hit rate of the full collection: about 4.7%.
# ADAM10 inh: ADAM10 inhibition, QFRET primary screen; O14672; recombinant ADAM10, EDANS/DABCYL FRET peptide cleavage, 3 h; inhibition, % at 7 µM; actives 0.62% (n = 370,000);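 active means inhibition above a per-campaign cutoff equal to the mean of compounds falling between control-based bounds plus 3 SD, cut at about 20% in these data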;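 further: 0% = DMSO wells while the 100% control is not disclosed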
# MPTP block: blocks calcium-induced mitochondrial swelling | isolated mouse mitochondria, Ca2+ swelling absorbance, 30 min | inhibition, % at 10 µM | actives 1.4% (n = 360,000) | AID 602449;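 active means inhibition of 50% or more, scaled per plate between neutral and stimulator controls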;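 further: 0% = DMSO wells given calcium and 100% = 1 mM EGTA wells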
# NR3A LBD binder: modulators (binders) of human NR3A ligand-binding domain. actives 2.5% (n = 340,000). NR3A LBD differential scanning fluorimetry, Tm shift; 0% = protein alone, 100% = glycine-bound protein. AID 1259313. Tm shift relative to glycine control, % at 25 µM;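 active means melting temperature shift of at least 10% of the positive control shift, at one fixed dose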
# ADAM17 inh: ADAM17 inhibition, QFRET primary screen; recombinant ADAM17, EDANS/DABCYL FRET peptide cleavage; inhibition, % at 6.95 µM; actives 0.83% (n = 370,000); AID 720648;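 active means inhibition above the mean of compounds lying between control limits plus 3 SD, set per campaign, cut at about 8.5% in these data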;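 further: 0% = DMSO-only wells as the low control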
# Target sequence (P78536 215-824 limits assumed): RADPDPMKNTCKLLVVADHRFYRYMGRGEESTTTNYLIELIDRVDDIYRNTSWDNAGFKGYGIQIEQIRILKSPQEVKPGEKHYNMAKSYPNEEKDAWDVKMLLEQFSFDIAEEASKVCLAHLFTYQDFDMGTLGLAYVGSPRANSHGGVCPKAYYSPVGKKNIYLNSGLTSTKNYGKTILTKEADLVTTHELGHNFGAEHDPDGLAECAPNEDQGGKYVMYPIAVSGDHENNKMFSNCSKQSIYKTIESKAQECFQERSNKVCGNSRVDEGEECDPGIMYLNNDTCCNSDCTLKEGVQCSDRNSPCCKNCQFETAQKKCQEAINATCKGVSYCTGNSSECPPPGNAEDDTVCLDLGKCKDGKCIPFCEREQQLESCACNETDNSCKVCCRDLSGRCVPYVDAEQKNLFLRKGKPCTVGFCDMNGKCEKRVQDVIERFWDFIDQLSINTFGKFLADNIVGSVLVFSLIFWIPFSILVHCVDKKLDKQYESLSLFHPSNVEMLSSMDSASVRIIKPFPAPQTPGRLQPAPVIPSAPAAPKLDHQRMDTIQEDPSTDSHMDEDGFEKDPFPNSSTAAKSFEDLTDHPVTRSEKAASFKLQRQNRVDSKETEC
# SKN-1 block: blocks SKN-1 activity in C. elegans; C. elegans VP596 Pgst-4::GFP/RFP ratio, acrylamide-induced, 24 h; inhibition, % at 21.8 µM; actives 0.49% (n = 360,000);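 active means interference check ratio from 0.5 to 1.5 plus GFP to RFP signal ratio inhibition reaching or exceeding a fixed threshold, cut at about 30% in these data, passing the limit was not always enough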
# MT1-MMP act inh: blocks activation of human MT1-MMP | P50281 | HT1080 RFP-PRO-GFP cells, GFP/RFP ratio fluorescence, overnight; percent of plate control window, DMSO zero | GFP/RFP ratio change, % at 20 µM | actives 0.061% (n = 360,000);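 active means GFP/RFP ratio change of at least 30% with cell ATP level not reduced by more than half and red fluorescence within 50% of control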
#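 Assay system – RFP-PRO-GFP reporter HT1080 cells · Compound dosing – single dose of 20 µM compound, 1% DMSO final · Incubation – overnight compound exposure at 37 °C · Measure – GFP/RFP fluorescence ratio · Benchmarks – DMSO wells and RFP-L50D-GFP cells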
# * marks the source's active call; other numbers are inactive results; x = no result shown.
SMILES,ADAM10 inh,MPTP block,NR3A LBD binder,ADAM17 inh,SKN-1 block,MT1-MMP act inh
O=C(CSc1nc2ccccc2n1CC(=O)NCc1ccccc1)NCc1ccco1,-3,-1,0,-3,14,1
COc1cc(OC)cc(C(=O)N[C@H](C(=O)OCC(=O)c2c[nH]c3ccccc23)C(C)C)c1,0,0,-1,6,1,-2
CC(C)(C)c1ccc(C2=CSC3=NCCN23)cc1,-4,4,0,-5,48*,-5
Clc1ccc(CSc2nnc(-c3c[nH]c4ccccc34)o2)cc1,2,9,27*,-3,16,0
Oc1ccccc1C1CC(c2cccs2)=NC(c2ccc(Cl)cc2)N1 (centres undefined),-6,32,10*,-5,18,-27
COc1cccc(/C=N/Nc2ccc([N+](=O)[O-])cc2)c1O,3,2,36*,2,8,-7
O=C(CNc1cccc2ccccc12)N/N=C/c1ccc([N+](=O)[O-])cc1,-40,13,14*,-16,6,1
CCOC(=O)c1ccc(Nc2nc(C)cc(C)n2)cc1,-4,0,0,-5,-1,-1
O=C(N/N=C/c1ccc([N+](=O)[O-])o1)c1cc2ccccc2o1,-7,4,10*,1,2,-11
CC(C)CC1C(=O)N(Cc2cn(CCC3OCCO3)nn2)CCS(=O)(=O)N1Cc1ccc(-c2ccccc2)cc1 (centres undefined),17,1,x,5,5,-4
Cn1c(SCC(=O)N2c3ccccc3Sc3ccc(Cl)cc32)nnc1-c1ccco1,0,2,11*,-7,4,-2
CC(=O)c1ccc(NC(=O)C2CCN(S(=O)(=O)c3ccc4c(c3)N(C(C)=O)CCO4)CC2)cc1,-16,-3,19*,0,0,0
O=C(NC1CC1)C1CC(=O)N(c2cccc(Cl)c2)C1 (centres undefined),5,-1,2,-1,0,-4
CNC(=S)SCCOc1ccccc1C,2,2,15*,1,30,-1
O=C(CCCN1C(=O)/C(=C/c2cccs2)SC1=S)NNC(=O)c1ccccc1O,-7,30,12*,-2,8,7
CCCCCCOC(=O)Nc1ccc(S(=O)(=O)Nc2cccc([N+](=O)[O-])c2)cc1,18,17,30*,8,-5,-2
O=C(Nc1ccccc1)c1nc[nH]c1C(=O)NCCN(CCNC(=O)c1[nH]cnc1C(=O)Nc1ccccc1)CCNC(=O)c1[nH]cnc1C(=O)Nc1ccccc1,12,0,13*,3,8,0
Nc1c(C(=O)C2CC2)sc2nc3c(cc12)CCC3,-110,2,1,-39,-8,0
CC(=O)Nc1ccc(S(=O)(=O)Nc2nc3ccc([N+](=O)[O-])cc3s2)cc1,7,0,16*,0,2,1
CC1NC(=O)N(C)[C@@H]2NC(=O)N(C)C(c3ccc([N+](=O)[O-])cc3)[C@@H]12 (some centres undefined),0,1,1,0,-4,-3
O=C(COC(=O)C12CC3CC(CC(O)(C3)C1)C2)Nc1cccc(Br)c1,-3,-3,1,-1,38*,1
CCOC(=O)c1sc(NC(=O)/C=C/c2ccccc2)nc1C,-4,8,10*,1,8,4
COc1ccc2[nH]c(=O)c(CN(C(=O)c3ccncc3)C(C)C)cc2c1,-162,-2,0,-41,0,3
Clc1nc(Nc2ccccc2)nc(Nc2ccccc2)n1,5,2,18*,-1,21,8
CCCCOC(=O)c1ccc(NC(=S)NC(=O)c2ccco2)cc1,-7,1,-6,-2,4,-1
SMILES,ADAM10 inh,MPTP block,NR3A LBD binder,ADAM17 inh,SKN-1 block,MT1-MMP act inh
O=C(O)c1cccc(NS(=O)(=O)c2ccc3c(c2)OCCCO3)c1,6,-4,0,-1,2,2
CN(C)Cc1c(C(=O)N/N=C/c2ccc(-c3ccccc3)cc2)nnn1-c1nonc1N,-2,0,3,-3,-16,4
COc1ccc(/C=C/c2ccc3c(Br)ccc(O)c3n2)cc1,-2,4,4,-5,6,8
CNC(=O)c1cccnc1Nc1cccc(C(F)(F)F)c1,4,6,-3,1,6,-1
CC(C)(C)C(=O)Nc1ccc(C(=O)N/N=C/c2ccccc2OC(=O)c2ccc(Cl)cc2)cc1,5,2,21*,7,8,-1
NNc1nc(NCc2ccccc2)nc(N2CCOCC2)n1,-3,0,14*,-1,16,4
